In ChEMBL document CHEMBL4376883, “Discovery and Optimization of Small Molecules Targeting the Protein-Protein Interaction of Heat Shock Protein 90 (Hsp90) and Cell Division Cycle 37 as Orally Active Inhibitors for the Treatment of Colorectal Cancer” (J Med Chem, 2020):

How the values were obtained:
[1] = biological target: Heat shock protein HSP90 (Homo sapiens, UniProt P07900+P08238); experiment: Binding affinity to recombinant […] HSP90 N-terminal domain (9 to 236 residues) (unknown origin) expressed in Escherichia coli BL21 (DE3) by isothermal calorimetric method
Procedure, shortened: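 ITC: 50 µM Hsp90 in the cell and 300 µM compound in the syringe, both in 20 mM Tris-HCl, 150 mM NaCl, pH 7.4. Nineteen injections at 180 s intervals with stirring at 1000 rpm.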

[2] = tested on: HCT-116; experiment: Antiproliferative activity against human HCT116 cells measured after 72 hrs by CCK8 assay; type: functional, cell-based; settings: HCT-116, 72 h
Procedure, shortened: (§1)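 Cells grown in RPMI 1640 with 10% FBS at 37 °C, 5% CO2; STR-authenticated and mycoplasma-checked. Seeded at 3000-5000 cells/well and left 24 h. Serial compound dilutions added for 72 h, with matched DMSO as control. Viability read by CCK8 kit using the standard protocol. IC50 values derived from at least three parallel experiments.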

[3] = tested on: L02; experiment: Cytotoxicity against human L02 cells measured after 72 hrs by CCK8 assay; type: functional, cell-based; settings: L02, 72 h; procedure, shortened: as §1
[4] = Permeability of the compound at pH 7.4 by PAMPA; type: ADME; settings: read-out: permeability
Procedure, shortened: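 Permeability coefficient (Pe) was measured at pH 7.4 by double-sink PAMPA.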

[5] = Stability of the compound in mouse plasma assessed as parent compound remaining at 1 uM measured immediately by LC-MS/MS analysis; type: ADME, cell-free; settings: read-out: Stability
Procedure, shortened: (§2)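 Compound diluted from 10 mM DMSO stock to 1 μM in mouse or human plasma and held at 37 °C in a water bath. Reactions were stopped with acetonitrile at 0, 10, 30, 60 and 90 min. Parent compound was quantified by LC-MS/MS as % remaining.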

[6] = Stability of the compound in mouse plasma assessed as parent compound remaining at 1 uM measured after 10 mins by LC-MS/MS analysis; type: ADME, cell-free; settings: read-out: Stability; procedure, shortened: as §2
[7] = Stability of the compound in mouse plasma assessed as parent compound remaining at 1 uM measured after 30 mins by LC-MS/MS analysis; type: ADME, cell-free; settings: read-out: Stability; procedure, shortened: as §2
[8] = Stability of the compound in human plasma assessed as parent compound remaining at 1 uM measured immediately by LC-MS/MS analysis; type: ADME, cell-free; settings: read-out: Stability; procedure, shortened: as §2
[9] = Stability of the compound in human plasma assessed as parent compound remaining at 1 uM measured after 30 mins by LC-MS/MS analysis; type: ADME, cell-free; settings: read-out: Stability; procedure, shortened: as §2
[10] = Stability of the compound in human plasma assessed as parent compound remaining at 1 uM measured after 90 mins by LC-MS/MS analysis; type: ADME, cell-free; settings: read-out: Stability; procedure, shortened: as §2
[11] = Half life in human liver microsomes at 10 uM preincubated for 5 mins followed by NADPH addition by LC-MS/MS analysis; type: ADME, Microsome
Procedure, shortened: (§3)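 Compound at 10 µM preincubated 5 min at 37 °C with human or mouse liver microsomes (0.5 mg/mL) in 100 mM phosphate, pH 7.4. Reaction started with 1 mM NADPH, stopped with cold acetonitrile, centrifuged and analysed by LC-MS/MS.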

[12] = Half life in mouse liver microsomes at 10 uM preincubated for 5 mins followed by NADPH addition by LC-MS/MS analysis; type: ADME, Microsome; procedure, shortened: as §3
[13] = Clearance in mouse liver microsomes at 10 uM preincubated for 5 mins followed by NADPH addition by LC-MS/MS analysis; type: ADME, Microsome; settings: read-out: CLH; procedure, shortened: as §3
[14] = Effect on HSP70 in human HCT116 cells up to 10 uM measured after 24 hrs by Western blot analysis; type: cell-based
Procedure, shortened: (§4)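 HCT116 cells treated with 0, 1, 5 or 10 µM for 24 h, or with 10 µM for 0, 4, 12, 24 or 48 h. Lysates separated by SDS-PAGE and blotted. Membranes blocked in 5% milk, primary antibodies overnight at 4 °C, HRP secondaries, chemiluminescent detection.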

[15] = Effect on HSP70 in human HCT116 cells at 10 uM measured up to 48 hrs by Western blot analysis; type: cell-based; procedure, shortened: as §4
[16] = tested on: HCT-116; experiment: Effect on total phosphorylated CDC37 expression in human HCT116 cells up to 10 uM measured after 24 hrs by Western blot analysis; type: ADME, cell-based; settings: hct-116, 24 h; procedure, shortened: as §4
[17] = Half life in plasma of human HCT116 cells xenografted BALB/c mouse at 80 mg/kg, po administered as single dose by LC-MS/MS analysis; type: ADME, organism-based
Procedure, shortened: (§5)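 Single oral dose of 80 mg/kg given to BALB/c nude mice (n = 6 per group) carrying flank HCT116 xenografts. Blood and tumor were collected at 0, 0.25, 0.5, 1, 2, 4, 8, 12 and 24 h. Blood went into heparinized tubes and was spun at 3000 rpm for 10 min to give plasma. Samples were stored at -80 °C, then drug levels in plasma and tumor were measured by LC-MS/MS.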

[18] = Cmax in plasma of human HCT116 cells xenografted BALB/c mouse at 80 mg/kg, po administered as single dose by LC-MS/MS analysis; type: ADME, organism-based; design: dose 80 mg/kg, route oral
Procedure, shortened: (§6)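 Tumour-bearing mice (n = 6 per group) given one oral dose of 80 mg/kg. Blood and tumour collected into heparinized tubes at 0, 0.25, 0.5, 1, 2, 4, 8, 12 and 24 h. Plasma obtained by centrifugation at 3000 rpm for 10 min. Samples stored at -80 °C and quantified by LC-MS/MS.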

[19] = AUC (0 to t) in plasma of human HCT116 cells xenografted BALB/c mouse at 80 mg/kg, po administered as single dose by LC-MS/MS analysis; type: ADME, organism-based; procedure, shortened: as §6
[20] = Apparent volume of distribution during terminal phase in plasma of human HCT116 cells xenografted BALB/c mouse at 80 mg/kg, po administered as single dose by LC-MS/MS analysis; type: ADME, organism-based; settings: read-out: Vz/F
Procedure, shortened: (§7)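 Xenograft mice (n = 6 per group) received a single 80 mg/kg oral dose. Plasma and tumour were sampled over 0–24 h into heparinized tubes and analysed by LC-MS/MS.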

[21] = Apparent oral clearance in plasma of human HCT116 cells xenografted BALB/c mouse at 80 mg/kg administered as single dose by LC-MS/MS analysis; type: ADME, organism-based; procedure, shortened: as §7
[22] = Half life in tumor of human HCT116 cells xenografted BALB/c mouse at 80 mg/kg, po administered as single dose by LC-MS/MS analysis; type: ADME, organism-based, Neoplasm; procedure, shortened: as §5
[23] = Cmax in tumor of human HCT116 cells xenografted BALB/c mouse at 80 mg/kg, po administered as single dose by LC-MS/MS analysis; type: ADME, organism-based, Neoplasm; design: dose 80 mg/kg, route oral; procedure, shortened: as §6
[24] = AUC (0 to t) in tumor of human HCT116 cells xenografted BALB/c mouse at 80 mg/kg, po administered as single dose by LC-MS/MS analysis; type: ADME, organism-based, Neoplasm; procedure, shortened: as §6
[25] = Apparent oral clearance in tumor of human HCT116 cells xenografted BALB/c mouse at 80 mg/kg administered as single dose by LC-MS/MS analysis; type: ADME, organism-based, Neoplasm; procedure, shortened: as §7
[26] = Half life in plasma of human HCT116 cells xenografted BALB/c mouse at 80 mg/kg administered as single dose by LC-MS/MS analysis

Cc1cc(C)c(S(=O)(=O)N(CC(=O)O)c2ccc(Nc3ccnc(N4CCNCC4)n3)cc2)c(C)c1
Kd [1]: 630 nM | IC50 [2]: 1730 nM | IC50 [3]: > 50000 nM | Papp [4]: 104 ×10⁻⁶ cm/s | remaining at 0 min, 1 µM [5]: 100% | remaining at 10 min, 1 µM [6]: 100% | remaining at 0.5 h, 1 µM [7]: 102% | remaining at 0 min, 1 µM [8]: 100% | remaining at 0.5 h, 1 µM [9]: 104% | remaining at 1.5 h, 1 µM [10]: 103% | half-life at 10 µM [11]: 2.08 h | half-life at 10 µM [12]: 1.6 h | microsomal CLint at 10 µM [13]: 10.3 µL/min/mg | Activity [14]: Non-Toxic | Activity [15]: Non-Toxic | Activity [16]: Non-Toxic | half-life [17]: 1.46 h | Cmax [18]: 308 µg/mL | AUC(0-t) [19]: 533 µg·h/mL | Vd/F [20]: 0.392 L/kg | CL/F [21]: 3.11 mL/min/kg | half-life [22]: 4.66 h | Cmax [23]: 50 µg/mL | AUC(0-t) [24]: 132 µg·h/mL | CL/F [25]: 9.93 mL/min/kg | T1/2 [26]: 1.46 h
